# Residue numbers refer to the chain shown, from its start.
# What was measured:
# Conditions in all cases: stereoisomer not certain
# A0A140T8K4 = system: T1, A0A140T8K4
# T1 sequence (whole entry): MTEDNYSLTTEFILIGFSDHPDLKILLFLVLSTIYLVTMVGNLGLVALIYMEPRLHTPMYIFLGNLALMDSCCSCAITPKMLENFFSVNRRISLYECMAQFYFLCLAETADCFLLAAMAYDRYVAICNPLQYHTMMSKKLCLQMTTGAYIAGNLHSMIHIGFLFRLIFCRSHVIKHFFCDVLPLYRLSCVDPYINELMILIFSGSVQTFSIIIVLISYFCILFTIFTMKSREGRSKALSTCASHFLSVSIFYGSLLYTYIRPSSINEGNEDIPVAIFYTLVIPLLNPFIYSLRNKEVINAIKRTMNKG
# Outline: (§1)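 Assay methods differ from source to source, frequently being transient luciferase assays in mammalian cell lines. For each receptor–molecule pair, the label responsive (active) applies when the original authors judged the measured signal statistically different from baseline, and non-responsive (inactive) applies otherwise.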
# A0A2J8MY22 = system: T2, A0A2J8MY22
# T2 sequence (whole entry): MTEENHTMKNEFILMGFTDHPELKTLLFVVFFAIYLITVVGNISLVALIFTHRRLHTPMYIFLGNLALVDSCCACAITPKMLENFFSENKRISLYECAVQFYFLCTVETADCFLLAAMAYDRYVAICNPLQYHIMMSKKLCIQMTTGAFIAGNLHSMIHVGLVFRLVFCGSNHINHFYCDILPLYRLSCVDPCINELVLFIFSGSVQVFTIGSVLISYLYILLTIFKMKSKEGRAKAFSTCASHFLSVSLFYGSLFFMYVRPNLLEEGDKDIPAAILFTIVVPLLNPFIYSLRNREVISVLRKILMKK
# Outline: as §1
# A0A2R8ZIW4 = system: T3, A0A2R8ZIW4
# T3 sequence (whole entry): T2 sequence (whole entry) with V39I, I280V
# Outline: as §1
# A0A3Q7SVK8 = system: T4, A0A3Q7SVK8
# T4 sequence (whole entry): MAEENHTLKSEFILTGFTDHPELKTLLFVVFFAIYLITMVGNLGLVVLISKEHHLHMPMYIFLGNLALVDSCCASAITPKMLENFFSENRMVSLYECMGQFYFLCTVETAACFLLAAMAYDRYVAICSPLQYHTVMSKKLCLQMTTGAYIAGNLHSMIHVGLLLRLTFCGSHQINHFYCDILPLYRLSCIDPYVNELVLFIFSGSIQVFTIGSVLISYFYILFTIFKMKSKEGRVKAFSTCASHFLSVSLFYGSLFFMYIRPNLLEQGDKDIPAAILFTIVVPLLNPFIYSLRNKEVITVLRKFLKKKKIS
# Outline: as §1
# A0A6P3DZI2 = system: T5, A0A6P3DZI2
# T5 sequence (whole entry): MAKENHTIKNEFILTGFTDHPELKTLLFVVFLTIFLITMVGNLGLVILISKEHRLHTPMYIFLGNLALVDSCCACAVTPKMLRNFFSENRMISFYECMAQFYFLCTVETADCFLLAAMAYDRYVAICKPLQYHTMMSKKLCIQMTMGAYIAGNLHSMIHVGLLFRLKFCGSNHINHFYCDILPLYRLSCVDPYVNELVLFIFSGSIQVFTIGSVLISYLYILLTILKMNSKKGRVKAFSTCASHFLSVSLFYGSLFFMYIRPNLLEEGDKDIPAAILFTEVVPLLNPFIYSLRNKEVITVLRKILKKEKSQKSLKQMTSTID
# Outline: as §1
# A0A6P6H1F7 = system: T6, A0A6P6H1F7
# T6 sequence (whole entry): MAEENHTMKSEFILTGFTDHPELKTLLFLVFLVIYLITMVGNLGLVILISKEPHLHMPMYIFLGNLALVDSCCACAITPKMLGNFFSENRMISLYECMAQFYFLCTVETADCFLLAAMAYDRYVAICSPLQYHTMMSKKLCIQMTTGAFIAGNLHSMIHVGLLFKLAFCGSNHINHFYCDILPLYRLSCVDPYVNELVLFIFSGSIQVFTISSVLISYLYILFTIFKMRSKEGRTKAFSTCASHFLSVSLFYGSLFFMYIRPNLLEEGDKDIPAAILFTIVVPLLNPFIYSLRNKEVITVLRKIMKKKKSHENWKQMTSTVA
# Outline: as §1
# A0A1L1SVG7 = system: T7, A0A1L1SVG7
# T7 sequence (whole entry): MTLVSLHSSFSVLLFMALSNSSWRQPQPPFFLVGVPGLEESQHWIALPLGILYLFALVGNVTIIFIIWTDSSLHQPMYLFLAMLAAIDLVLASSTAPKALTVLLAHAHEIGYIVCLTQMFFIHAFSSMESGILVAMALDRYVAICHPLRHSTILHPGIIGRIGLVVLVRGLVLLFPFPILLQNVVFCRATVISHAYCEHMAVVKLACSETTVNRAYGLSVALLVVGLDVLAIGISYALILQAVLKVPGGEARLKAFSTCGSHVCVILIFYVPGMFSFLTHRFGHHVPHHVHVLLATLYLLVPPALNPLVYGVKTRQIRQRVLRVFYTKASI
# Outline: as §1
# A0A2J8KNW9 = system: A0A2J8KNW9
# Outline: as §1
# A0A2R8ZMP6 = system: A0A2R8ZMP6
# Outline: as §1
# O10A2 H43R H207R K258T = system: T8, O10A2 H43R H207R K258T
# T8 sequence (whole entry): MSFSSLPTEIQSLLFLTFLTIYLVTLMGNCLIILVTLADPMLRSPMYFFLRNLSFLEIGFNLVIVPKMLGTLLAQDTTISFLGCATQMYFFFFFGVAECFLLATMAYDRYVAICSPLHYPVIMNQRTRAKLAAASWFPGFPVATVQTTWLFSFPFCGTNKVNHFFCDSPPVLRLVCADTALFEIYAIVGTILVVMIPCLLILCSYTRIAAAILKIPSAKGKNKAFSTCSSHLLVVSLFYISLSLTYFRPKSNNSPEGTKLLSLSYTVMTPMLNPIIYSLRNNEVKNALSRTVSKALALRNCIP
# Outline: as §1
# O10A3 C8G = system: T9, O10A3 C8G
# T9 sequence (whole entry): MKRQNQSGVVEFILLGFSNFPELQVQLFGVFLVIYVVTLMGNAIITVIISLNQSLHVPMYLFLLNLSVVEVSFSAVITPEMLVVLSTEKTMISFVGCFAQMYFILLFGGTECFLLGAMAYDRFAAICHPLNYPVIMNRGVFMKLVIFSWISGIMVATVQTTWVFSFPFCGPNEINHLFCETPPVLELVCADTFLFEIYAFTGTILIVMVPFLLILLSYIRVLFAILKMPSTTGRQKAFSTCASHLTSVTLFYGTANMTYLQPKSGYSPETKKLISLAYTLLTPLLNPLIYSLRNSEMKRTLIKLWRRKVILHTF
# Outline: as §1
# O10A6 = system: T10, O10A6
# T10 sequence (whole entry): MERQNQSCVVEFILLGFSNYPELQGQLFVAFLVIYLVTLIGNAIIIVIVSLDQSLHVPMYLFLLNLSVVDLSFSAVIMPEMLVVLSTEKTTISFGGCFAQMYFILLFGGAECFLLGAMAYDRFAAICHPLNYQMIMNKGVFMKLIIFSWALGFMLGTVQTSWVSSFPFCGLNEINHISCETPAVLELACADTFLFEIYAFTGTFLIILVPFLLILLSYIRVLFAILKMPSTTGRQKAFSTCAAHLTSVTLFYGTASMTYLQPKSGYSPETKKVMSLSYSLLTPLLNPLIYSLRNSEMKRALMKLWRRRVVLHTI
# Outline: as §1
# O10AD G65C = system: T11, O10AD G65C
# T11 sequence (whole entry): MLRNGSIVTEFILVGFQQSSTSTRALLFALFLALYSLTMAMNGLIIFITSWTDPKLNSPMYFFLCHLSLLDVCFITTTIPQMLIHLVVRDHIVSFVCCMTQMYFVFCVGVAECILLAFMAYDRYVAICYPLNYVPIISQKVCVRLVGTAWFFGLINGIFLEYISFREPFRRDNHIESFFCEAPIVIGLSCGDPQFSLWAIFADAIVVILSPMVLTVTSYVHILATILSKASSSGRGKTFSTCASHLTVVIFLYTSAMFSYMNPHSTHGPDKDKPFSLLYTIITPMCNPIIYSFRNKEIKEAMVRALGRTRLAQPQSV
# Outline: as §1
# O10D3 V134A R197K = system: T12, O10D3 V134A R197K
# T12 sequence (whole entry): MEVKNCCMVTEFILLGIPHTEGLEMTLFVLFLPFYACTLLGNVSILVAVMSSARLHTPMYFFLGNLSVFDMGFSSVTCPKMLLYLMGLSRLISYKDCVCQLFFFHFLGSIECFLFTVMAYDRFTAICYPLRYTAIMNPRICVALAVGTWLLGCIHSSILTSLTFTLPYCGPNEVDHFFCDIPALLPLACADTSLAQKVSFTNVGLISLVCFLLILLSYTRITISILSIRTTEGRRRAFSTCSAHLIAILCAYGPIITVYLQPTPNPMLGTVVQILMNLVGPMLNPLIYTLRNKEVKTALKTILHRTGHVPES
# Outline: as §1
# O10G4 L24P V195E = system: T13, O10G4 L24P V195E
# T13 sequence (whole entry): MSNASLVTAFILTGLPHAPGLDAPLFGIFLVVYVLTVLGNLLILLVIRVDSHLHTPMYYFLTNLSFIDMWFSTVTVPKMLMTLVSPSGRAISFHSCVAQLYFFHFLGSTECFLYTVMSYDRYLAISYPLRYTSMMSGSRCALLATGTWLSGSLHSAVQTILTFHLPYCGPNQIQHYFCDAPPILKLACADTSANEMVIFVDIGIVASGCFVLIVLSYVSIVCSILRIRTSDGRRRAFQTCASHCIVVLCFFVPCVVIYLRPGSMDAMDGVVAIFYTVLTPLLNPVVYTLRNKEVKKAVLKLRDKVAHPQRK
# Outline: as §1
# O10G7 A18V P19Q G20A = system: T14, O10G7 A18V P19Q G20A
# T14 sequence (whole entry): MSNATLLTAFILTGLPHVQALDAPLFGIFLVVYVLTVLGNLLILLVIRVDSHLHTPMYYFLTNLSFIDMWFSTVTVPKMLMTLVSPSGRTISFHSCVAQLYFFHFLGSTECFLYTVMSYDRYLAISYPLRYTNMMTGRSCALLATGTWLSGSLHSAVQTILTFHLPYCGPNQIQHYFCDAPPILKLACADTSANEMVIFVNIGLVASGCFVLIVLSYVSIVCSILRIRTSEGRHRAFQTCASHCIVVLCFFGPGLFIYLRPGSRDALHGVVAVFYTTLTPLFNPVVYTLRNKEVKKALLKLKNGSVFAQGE
# Outline: as §1
# O10G7 I28V = system: T15, O10G7 I28V
# T15 sequence (whole entry): T14 sequence (whole entry) with V18A, Q19P, A20G, I28V
# Outline: as §1
# A0A140T8K0 = system: T16, A0A140T8K0
# T16 sequence (whole entry): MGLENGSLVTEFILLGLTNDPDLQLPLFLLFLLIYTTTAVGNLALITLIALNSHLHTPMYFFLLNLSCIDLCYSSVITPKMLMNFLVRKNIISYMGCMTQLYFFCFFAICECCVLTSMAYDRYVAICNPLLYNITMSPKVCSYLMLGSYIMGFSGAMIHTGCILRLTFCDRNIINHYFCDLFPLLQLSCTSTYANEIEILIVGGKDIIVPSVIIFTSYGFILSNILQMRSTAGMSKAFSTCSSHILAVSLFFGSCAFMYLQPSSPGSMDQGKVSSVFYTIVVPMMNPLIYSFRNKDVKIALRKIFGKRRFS
# Outline: as §1
structure (smiles),measurement,setting,value
Cc1cnccn1,odorant receptor agonist call,A0A140T8K4,inactive
same,odorant receptor agonist call,A0A2J8MY22,active
same,odorant receptor agonist call,A0A2R8ZIW4,active
same,odorant receptor agonist call,A0A3Q7SVK8,active
same,odorant receptor agonist call,A0A6P3DZI2,inactive
same,odorant receptor agonist call,A0A6P6H1F7,active
CCc1nccnc1C(C)=O,odorant receptor agonist call,A0A140T8K4,inactive
same,odorant receptor agonist call,A0A2J8MY22,active
same,odorant receptor agonist call,A0A2R8ZIW4,active
same,odorant receptor agonist call,A0A3Q7SVK8,active
same,odorant receptor agonist call,A0A6P3DZI2,inactive
same,odorant receptor agonist call,A0A6P6H1F7,active
CC(=O)c1nccnc1C,odorant receptor agonist call,A0A140T8K4,inactive
same,odorant receptor agonist call,A0A2J8MY22,active
same,odorant receptor agonist call,A0A2R8ZIW4,active
same,odorant receptor agonist call,A0A3Q7SVK8,active
same,odorant receptor agonist call,A0A6P3DZI2,inactive
same,odorant receptor agonist call,A0A6P6H1F7,active
CCCCCCCC(=O)[O-].[H+],odorant receptor agonist call,A0A140T8K4,inactive
same,odorant receptor agonist call,A0A1L1SVG7,inactive
CC(=O)c1cnccn1,odorant receptor agonist call,A0A140T8K4,inactive
same,odorant receptor agonist call,A0A2J8MY22,active
same,odorant receptor agonist call,A0A2R8ZIW4,active
same,odorant receptor agonist call,A0A3Q7SVK8,active
same,odorant receptor agonist call,A0A6P3DZI2,inactive
same,odorant receptor agonist call,A0A6P6H1F7,active
COc1nccnc1CC(C)C,odorant receptor agonist call,A0A140T8K4,inactive
same,odorant receptor agonist call,A0A2J8MY22,active
same,odorant receptor agonist call,A0A2R8ZIW4,active
same,odorant receptor agonist call,A0A3Q7SVK8,active
same,odorant receptor agonist call,A0A6P3DZI2,inactive
same,odorant receptor agonist call,A0A6P6H1F7,active
CCC(S)C(C)CO (stereo not given),odorant receptor agonist call,A0A2J8KNW9,inactive
same,odorant receptor agonist call,A0A2R8ZMP6,inactive
CCCC(C)=O,odorant receptor agonist call,A0A140T8K4,inactive
same,odorant receptor agonist call,A0A1L1SVG7,inactive
CCCCCCC(=O)[O-].[H+],odorant receptor agonist call,A0A140T8K4,inactive
same,odorant receptor agonist call,A0A1L1SVG7,inactive
CCCCCCC=CCCC=O,odorant receptor agonist call,O10A2 H43R H207R K258T,inactive
same,odorant receptor agonist call,O10A3 C8G,inactive
same,odorant receptor agonist call,O10A6,active
same,odorant receptor agonist call,O10AD G65C,inactive
same,odorant receptor agonist call,O10D3 V134A R197K,inactive
same,odorant receptor agonist call,O10G4 L24P V195E,inactive
same,odorant receptor agonist call,O10G7 A18V P19Q G20A,inactive
same,odorant receptor agonist call,O10G7 I28V,inactive
CCc1cnc(C)c(C)n1,odorant receptor agonist call,A0A140T8K4,active
same,odorant receptor agonist call,A0A2J8MY22,active
same,odorant receptor agonist call,A0A2R8ZIW4,inactive
same,odorant receptor agonist call,A0A3Q7SVK8,inactive
same,odorant receptor agonist call,A0A6P3DZI2,inactive
same,odorant receptor agonist call,A0A6P6H1F7,inactive
CCCCC(=O)O,odorant receptor agonist call,A0A140T8K0,inactive
same,odorant receptor agonist call,A0A140T8K4,inactive
same,odorant receptor agonist call,A0A1L1SVG7,inactive
